Published values gathered from unrelated publications.
Target: LIM domain kinase 1 (LIMK1, Homo sapiens, UniProt P53667)

| Compound | effect on | mode | technique | concentration | endpoint | result |
| --- | --- | --- | --- | --- | --- | --- |
| CNC(=O)c1cc2c(Oc3ccc(NC(=O)C4(C(=O)Nc5ccc(F)cc5)CC4)cc3)ccnc2cc1OC | enzyme activity | inhibitor | radiometric | 1 µM | inhibition | 74% |
| CN(C)CC#Cc1ccc(OCCCc2sc(N3CCc4cccc(C(=O)Nc5nc6ccccc6s5)c4C3)nc2C(=O)O)c(F)c1 | cell-free assay |  | competition with immobilised ligand | 1 µM | remaining binding | 97% |
| Oc1ccc(-c2nc(-c3ccncc3)c(-c3ccc(F)cc3)[nH]2)cc1 | cell-free assay |  |  | 0.5 µM | remaining signal | 91.4% |
| CNC(=O)c1ccc(Nc2ncc(C(F)(F)F)c(NCc3nccnc3N(C)S(C)(=O)=O)n2)cc1 | cell-free assay |  | competition with immobilised ligand | 0.1 µM | remaining binding | 100% |
| Cn1cnc(Br)c1C1=CN(c2ncnc3[nH]cnc23)CCS1 | enzyme activity | inhibitor | radiometric | 2 µM | inhibition | 82.8% |
| CCOC(=O)c1cc2cc(-c3cc(C(=O)NCc4ccc(C(=O)O)cc4)nn3C)ccc2[nH]1 | cell-free assay |  | competition with immobilised ligand | 0.1 µM | remaining binding | 100% |
| O=C(Nc1cnn(-c2csc(C(=O)NC3COC3)c2)c1)Nc1ccccc1Cl | enzyme activity | inhibitor |  | 5 µM | remaining activity | 96.2% |
| COc1cc(Cl)c(C(=O)N[C@@H](CN[C@H]2CC[C@@H](N)CC2)Cc2ccc(C#N)cc2)cc1-c1ccc(CN[C@H](C)c2ccc(C)cc2)o1 | enzyme activity | inhibitor |  | 1 µM | remaining activity | 100% |
| CCCOc1ccc(OC)c(F)c1C(=O)c1ccc(C(=O)N[C@@H]2CNC[C@H]2NC(=O)c2ccc3[nH]ncc3c2)cc1 | enzyme activity | inhibitor |  | 10 µM | remaining activity | 73% |
| CCN(CC)CCNC(=O)c1c(C)[nH]c(/C=C2\C(=O)Nc3ccc(F)cc32)c1C | enzyme activity | inhibitor |  | 10 µM | inhibition | 39% |
| Nc1ncnc2occ(-c3ccc(NC(=O)Nc4cc(C(F)(F)F)ccc4F)cc3)c12 | cell-free assay | inhibitor |  | 20 µM | remaining signal | 7.6% |
| O=C1NC(=O)c2cc(Nc3ccc(F)cc3)c(Nc3ccc(F)cc3)cc21 | cell-free assay |  |  | 0.5 µM | remaining signal | 95.9% |
| CNC(=O)c1cc(Oc2ccc(NC(=O)Nc3ccc(Cl)c(C(F)(F)F)c3)cc2)ccn1 | enzyme activity | inhibitor |  | 0.3 µM | inhibition | 29% |
| CC(=O)c1c(NS(C)(=O)=O)c2cc(-c3ccc(Cl)cc3)c(-c3ccc(Cl)cc3Cl)nc2n(C)c1=O | cell-free assay |  | competition with immobilised ligand | 1 µM | remaining binding | 88% |
| CC(C)(C)c1nc2c(s1)c1nc(N)ncc1c1ccc(NS(=O)(=O)c3c(F)cccc3F)c(F)c12 | enzyme activity | inhibitor | radiometric | 1 µM | remaining activity | 100% |
| Cc1cnc(NC2CCOCC2)nc1-n1cnc(C(=O)NC(CN)c2cc(F)cc(Cl)c2)c1 (centres unmarked) | enzyme activity | inhibitor | radiometric | 1 µM | remaining activity | 64% |
| CCCOc1ccc([C@@H]2[C@@H](C(=O)O)[C@H](c3ccc4c(c3)OCO4)CN2CC(=O)Nc2c(CC)cccc2CC)cc1 | cell-free assay |  | competition with immobilised ligand | 1 µM | remaining binding | 90% |
| C[C@@H]1CCN(C(=O)CC#N)C[C@@H]1N(C)c1ncnc2[nH]ccc12 | cell-free assay | inhibitor |  | 0.5 µM | remaining signal | 82% |
| CCN(CC)c1ccc(C2=NNC(=O)CC2C)cc1[N+](=O)[O-] (centres unmarked) | enzyme activity | inhibitor |  | 10 µM | remaining activity | 93% |
| CN1CCN(c2cnc3c(C4CCN(C(=O)c5ccc(OC(F)(F)F)cc5N)CC4)ncnc3c2)CC1 | cell-free assay |  | competition with immobilised ligand | 1 µM | remaining binding | 100% |
